20 compounds from ChEMBL document CHEMBL1138251, “Synthesis and evaluation of antiparasitic activities of new 4-[5-(4-phenoxyphenyl)-2H-pyrazol-3-yl]morpholine derivatives” (J Med Chem, 2007) can be followed below.

One experiment relates to Plasmodium falciparum. As to the kind of experiment: Antiparasitic activity against chloroquine, pyrimethamine-resistant Plasmodium falciparum K1 erythrocyte stage.
The next experiment relates to Leishmania donovani. As to the kind of experiment: Antiparasitic activity against Leishmania donovani MHOM-ET-67/L82 in amastigotes stage. The experiment is classed as functional, organism-based. The gist of the method:
(§1)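 Microplate assay at pH 7.4. Organisms: L. donovani MHOM-ET-67/L82, T. b. rhodesiense STIB900, T. cruzi Tulahuen C4. Cytotoxicity used rat skeletal myoblast L-6 cells. Compounds were tested in duplicate at […], and actives were retested in duplicate down to 3.5 nM. IC50 was taken from sigmoidal inhibition curves. Reference standards: miltefosine (L. donovani), melarsoprol (T. b. rhodesiense), benznidazole (T. cruzi), podophyllotoxin (L-6).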

A further experiment deals with L6. As to the kind of experiment: Cytotoxicity against rat L6 cells. It counts as cell-based.
Experiment [1] relates to Trypanosoma brucei rhodesiense. As to the kind of experiment: Antiparasitic activity against Trypanosoma brucei rhodesiense STIB900 in procyclic stage. It counts as functional, organism-based.
Another experiment concerns Trypanosoma cruzi. As to the kind of experiment: Antiparasitic activity against Trypanosoma cruzi Tulahuen C4 in amastigotes stage.
Experiment [2] relates to Trypanosoma brucei rhodesiense. Nature of the experiment: Antiparasitic activity against Trypanosoma brucei rhodesiense STIB900 in blood. The experiment is classed as functional, organism-based. The gist of the method: as §1

pIC50: −log10 of the molar value. Bounds are passed on as bounds.

For `CCc1ccc(C(=O)CC(=O)C2CCOCC2)cc1`, the pIC50 (as a rule, −log10 of the IC50, conventionally taken in molar units) in the experiment with Plasmodium falciparum was under 4.72; with Leishmania donovani it was 5.01; with L6 it was 3.70; in experiment [1], 5.47; in the experiment with Trypanosoma cruzi, 4.26; in experiment [2], 4.68.
As to `CC(C)(C)OC(=O)N1CCN(c2cc(-c3ccc(Oc4ccccc4)cc3)n[nH]2)CC1`, the pIC50 with Plasmodium falciparum was 5.09; with Leishmania donovani, 5.64; with L6 it was 4.52; in experiment [1], 4.75; with Trypanosoma cruzi, 4.89; in experiment [2] it was 5.54.
Regarding `Nc1nc(N)nc(Nc2ccc([As]3SCC(CO)S3)cc2)n1` (stereo unspecified) [MELARSOPROL], the pIC50 is 6.89 in experiment [1] and 8.00 in experiment [2].
As for `Nc1ccc(Oc2ccc(-c3cc(N4CCOCC4)[nH]n3)cc2)cc1`, the pIC50 in the experiment on Plasmodium falciparum is under 4.85; with Leishmania donovani, 4.69; in the experiment with L6, under 3.57; in experiment [1], under 3.57; in the experiment on Trypanosoma cruzi, under 4.05; in experiment [2] it was 4.75.
Turning to `c1ccc(Oc2ccc(-c3cc(N4CCNCC4)[nH]n3)cc2)cc1`, the pIC50 was 5.18 with Plasmodium falciparum; 4.59 in the experiment on Leishmania donovani; 4.74 in the experiment on L6; 5.33 in experiment [1]; 5.02 in the experiment on Trypanosoma cruzi; 5.96 in experiment [2].
With `c1ccc(Oc2ccc(-c3cc(N4CCOCC4)[nH]n3)cc2)cc1`, the pIC50 with Plasmodium falciparum is under 4.82; in the experiment with Leishmania donovani, 5.10; in the experiment on L6, 4.21; in experiment [1], 4.39; in the experiment with Trypanosoma cruzi, 4.28; in experiment [2] it was 6.00.
On to `O=C(CC(=O)c1ccc(Oc2ccccc2)cc1)CN1CCOCC1`, for which the pIC50 was under 4.82 with Plasmodium falciparum; 5.28 in the experiment with Leishmania donovani; 3.95 in the experiment with L6; 6.00 in experiment [1]; 4.69 with Trypanosoma cruzi; 4.72 in experiment [2].
In the case of `O=[N+]([O-])c1ccc(Oc2ccc(-c3cc(N4CCOCC4)[nH]n3)cc2)cc1`, the pIC50 in the experiment with Plasmodium falciparum was under 4.89; with Leishmania donovani, 4.65; in the experiment on L6 it was under 3.61; in experiment [1] it was 4.03; in the experiment with Trypanosoma cruzi, under 4.09; in experiment [2] it was 5.36.
Regarding `O=C(CC(=O)C1CCOCC1)c1ccc(Oc2ccccc2)cc1`, the pIC50 was under 4.82 with Plasmodium falciparum; 5.34 in the experiment on Leishmania donovani; 3.64 in the experiment with L6; 5.74 in experiment [1]; 4.26 with Trypanosoma cruzi; 4.59 in experiment [2].
With `c1ccc(Oc2ccc(-c3cc(CN4CCOCC4)[nH]n3)cc2)cc1`, the pIC50 in the experiment on Plasmodium falciparum was under 4.85; in the experiment on Leishmania donovani, 4.81; in the experiment with L6, 3.82; in experiment [1], 4.26; in the experiment with Trypanosoma cruzi, 4.34; in experiment [2], 5.39.
Take `CSC(=CC(=O)c1ccc(Oc2ccc([N+](=O)[O-])cc2)cc1)SC`: the pIC50 with Plasmodium falciparum is under 4.89; in the experiment on Leishmania donovani, 5.24; with L6, 3.81; in experiment [1] it was under 3.60; in the experiment on Trypanosoma cruzi, under 4.08; in experiment [2], 4.34.
In the case of `CSC(=CC(=O)c1ccc(Oc2ccccc2)cc1)SC`, the pIC50 with Plasmodium falciparum is under 4.82; with Leishmania donovani it was 5.01; in the experiment with L6, 4.46; in experiment [1], 4.78; in the experiment with Trypanosoma cruzi, 4.61; in experiment [2], 4.29.
In the case of `O=C(Cn1ccnc1[N+](=O)[O-])NCc1ccccc1` [BENZNIDAZOLE], in the experiment with Trypanosoma cruzi, the pIC50 was 5.67.
For `O=[N+]([O-])c1ccc(-n2nc(-c3ccc(Oc4ccccc4)cc3)cc2N2CCOCC2)cc1`, the pIC50 in the experiment with Plasmodium falciparum is 5.43; in the experiment with Leishmania donovani it was 5.32; with L6 it was under 3.69; in experiment [1], under 3.69; with Trypanosoma cruzi, under 4.17; in experiment [2] it was 4.54.
In the case of `c1ccc(Oc2ccc(-c3cc(C4CCOCC4)[nH]n3)cc2)cc1`, the pIC50 in the experiment on Plasmodium falciparum is under 4.82; with Leishmania donovani, 5.19; with L6, 4.05; in experiment [1], 4.37; in the experiment with Trypanosoma cruzi, 4.23; in experiment [2], 5.49.
For `Nc1ccc(-n2nc(-c3ccc(Oc4ccccc4)cc3)cc2N2CCOCC2)cc1`, the pIC50 in the experiment with Plasmodium falciparum is 5.19; in the experiment on Leishmania donovani it was 4.98; in the experiment on L6, 4.21; in experiment [1], 4.21; with Trypanosoma cruzi, 4.66; in experiment [2] it was 4.99.
With `CSC(=CC(=O)c1ccc([N+](=O)[O-])cc1)SC`, the pIC50 in the experiment on Plasmodium falciparum is under 4.74; with Leishmania donovani, 4.69; in the experiment on L6, 4.39; in experiment [1], under 3.48; in the experiment with Trypanosoma cruzi, 4.26; in experiment [2], 3.65.
On to `CCc1ccc(-c2cc(C3CCOCC3)[nH]n2)cc1`, for which the pIC50 was under 4.72 in the experiment on Plasmodium falciparum; 4.82 in the experiment with Leishmania donovani; 3.78 in the experiment on L6; 5.11 in experiment [1]; 3.94 with Trypanosoma cruzi; 4.54 in experiment [2].
Consider `c1ccc(Oc2ccc(-c3cc(N4CCOCC4)on3)cc2)cc1`, for which the pIC50 is 4.98 with Plasmodium falciparum; 4.90 in the experiment on Leishmania donovani; 3.76 in the experiment on L6; 4.12 in experiment [1]; 4.33 in the experiment with Trypanosoma cruzi; 5.23 in experiment [2].
For `CCCCCCCCCCCCCCCCOP(=O)([O-])OCC[N+](C)(C)C` [MILTEFOSINE], the pIC50 in the experiment with Leishmania donovani was 6.59.
